From ChEMBL document CHEMBL4616636, “A new series of aryl sulfamate derivatives: Design, synthesis, and biological evaluation” (Bioorg Med Chem, 2020)

Key:
[1] = molecular target: T1, Steryl-sulfatase (Homo sapiens) (UniProt P08842); test: Inhibition of steroid sulfatase in human JEG3 cell lysates at 10 uM using [3H] E1S as substrate after 1 hr by scintillation spectrometry analysis relative to control; assay type: cell-free; settings: JEG-3
T1 sequence (whole entry): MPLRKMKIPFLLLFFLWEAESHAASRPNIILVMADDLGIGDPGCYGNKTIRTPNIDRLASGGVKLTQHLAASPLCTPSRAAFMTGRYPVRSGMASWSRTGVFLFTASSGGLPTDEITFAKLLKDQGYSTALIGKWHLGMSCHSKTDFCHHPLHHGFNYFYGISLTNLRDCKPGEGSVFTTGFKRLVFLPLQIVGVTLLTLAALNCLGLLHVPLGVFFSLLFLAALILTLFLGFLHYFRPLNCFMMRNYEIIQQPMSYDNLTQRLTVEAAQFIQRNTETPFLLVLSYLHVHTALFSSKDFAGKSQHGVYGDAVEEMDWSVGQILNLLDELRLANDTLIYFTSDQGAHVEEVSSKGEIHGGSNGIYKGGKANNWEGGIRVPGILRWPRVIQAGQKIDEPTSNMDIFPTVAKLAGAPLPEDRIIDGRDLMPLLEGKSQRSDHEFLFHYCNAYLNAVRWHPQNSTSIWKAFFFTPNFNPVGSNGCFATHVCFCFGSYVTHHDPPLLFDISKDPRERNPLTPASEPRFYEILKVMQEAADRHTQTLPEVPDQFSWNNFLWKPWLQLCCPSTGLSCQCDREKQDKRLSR
In short: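 JEG-3 placental choriocarcinoma lysate (125 µg protein/mL) incubated 1 h with inhibitor at 10 µM and [3H]E1S brought to 20 µM with unlabelled E1S. Estrone product extracted into toluene, [14C]E1 used to correct for losses, 3H/14C counted by scintillation. Reported as % inhibition versus untreated control, mean ± SEM, n=3.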

[2] = tested on: T47D; test: Antiproliferative activity against human T47D cells assessed as reduction in cell proliferation measured after 5 days in presence of estradiol sulfate by crystal violet staining based assay; assay type: functional; settings: 120 h
In short: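 T-47D cells kept in EMEM with pyruvate, gentamycin, bicarbonate and 10% FBS at 37 °C, 5% CO2. After 3 days of growth, medium swapped for one with compound, 100 nM estradiol sulfate and 10% charcoal-stripped FBS, then 5 days of incubation. Glutaraldehyde fixation, crystal violet stain, ethanol elution, OD at 578 nm. IC50 reported as mean ± SEM of triplicate assays.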

[3] = molecular target: T2, Steryl-sulfatase (Homo sapiens, UniProt P08842); test: Inhibition of steroid sulfatase in human JEG3 cell lysates using [3H] E1S as substrate after 1 hr by scintillation spectrometry analysis; assay type: cell-free, JEG-3
T2 sequence (P08842 whole entry): T1 sequence (whole entry)
In short: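 Estrone taken into toluene, recovery corrected with [14C]E1, scintillation counting. E1S hydrolysed calculated from 3H counts and substrate specific activity, and IC50 derived from the dose-response.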

[4] = molecular target: T2, Steryl-sulfatase; test: Inhibition of steroid sulfatase in human JEG3 cells using [3H] E1S as substrate incubated for 20 hrs by scintillation spectrometry analysis; assay type: cell-based, JEG-3
In short: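 Intact JEG-3 monolayers incubated 20 h at 37 °C in serum-free EMEM with [3H]E1S (5 pmol, 60 Ci/mmol), with or without inhibitor at 10 µM. Estrone in the medium separated from E1S by toluene partition, [14C]estrone used to correct for procedural losses. E1S hydrolysed calculated from scintillation counts.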

Compound | inhibition [1] [%] | IC50 [2] [µM] | IC50 [3] [nM] | IC50 [4] [nM]
NS(=O)(=O)Oc1ccc(C(=O)NC23CC4CC(CC(C4)C2)C3)cc1 | 90 | – | – | –
NS(=O)(=O)Oc1ccc(NC(=O)C2CCCCCC2)cc1 | 52.3 | – | – | –
Cc1cc(OS(N)(=O)=O)ccc1NC(=O)C12CC3CC(CC(C3)C1)C2 | 58.5 | – | – | –
NS(=O)(=O)Oc1ccc(C(=O)NC23CC4CC(CC(C4)C2)C3)cc1F | 97.2 | 3.4 | 67.7 | –
NS(=O)(=O)Oc1ccc2c(ccn2C(=O)C23CC4CC(CC(C4)C2)C3)c1 | 63.4 | – | – | –
NS(=O)(=O)Oc1ccc(CNC(=O)C23CC4CC(CC(C4)C2)C3)cc1 | -5.3 | – | – | –
NS(=O)(=O)Oc1ccc2c3c(c(=O)oc2c1)CCCCC3 [IROSUSTAT] | – | 0.92 | – | –
NS(=O)(=O)Oc1ccc(C(=O)NC23CC4CC(CC(C4)C2)C3)cc1Br | 94.6 | 4.67 | 74.1 | –
NS(=O)(=O)Oc1ccc2c(ccn2C(=O)C2CCCCC2)c1 | 14.3 | – | – | –
NS(=O)(=O)Oc1ccc(NC(=O)C23CC4CC(CC(C4)C2)C3)cc1Cl | 88.6 | – | – | –
NS(=O)(=O)Oc1ccc(C(=O)NC23CC4CC(CC(C4)C2)C3)cc1Cl | 98.3 | 1.04 | 25.8 | 150
NS(=O)(=O)Oc1ccc(NC(=O)c2ccc3ccccc3c2)cc1 | 53.6 | – | – | –
NS(=O)(=O)Oc1ccc(NC(=O)C2CCCC2)cc1 | 62 | – | – | –
NS(=O)(=O)Oc1ccc(NC(=O)c2cccnc2)cc1 | 12.9 | – | – | –
NS(=O)(=O)Oc1ccc(NC(=O)C23CC4CC(CC(C4)C2)C3)cc1Br | 82.7 | – | – | –
CN(C(=O)C12CC3CC(CC(C3)C1)C2)c1ccc(OS(N)(=O)=O)cc1 | 61 | – | – | –
COc1ccc(C(=O)Nc2ccc(OS(N)(=O)=O)cc2)cc1 | 72.7 | – | – | –
NS(=O)(=O)Oc1ccc(NC(=O)c2ccccc2)cc1 | 25.4 | – | – | –
NS(=O)(=O)Oc1ccc(NC(=O)NC23CC4CC(CC(C4)C2)C3)cc1 | 5.32 | – | – | –
NS(=O)(=O)Oc1ccc(NC(=O)C23CC4CC(CC(C4)C2)C3)cc1 | 93.9 | 5.78 | 110 | 13.6
NS(=O)(=O)Oc1ccc(NC(=O)c2ccc(Cl)cc2)cc1 | 24.6 | – | – | –
NS(=O)(=O)Oc1ccc(NC(=O)C23CC4CC(CC(C4)C2)C3)cc1F | 86.3 | – | – | –
